Experiments:
[1] = Volume of distribution at steady state in Sprague-Dawley rat at 5 mg/kg, iv administered as single dose; format: ADME, organism-based; details: in vivo, read-out: Vdss
Method in brief: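 Male SD rats, 3 per group, single iv 5 mg/kg or oral 10 mg/kg. Blood sampled 0.083 (iv only), 0.25, 0.5, 1, 2, 4, 6, 8, 24 h postdose; plasma separated at 4 °C, stored −80 °C, analysed within 1 week. Parameters from plasma concentration-time data; F from dose-normalized AUC, oral vs iv.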

Staphylococcus aureus [2] = assay: Sensitization of methicillin-resistant Staphylococcus aureus USA300 LAC to H2O2 assessed as reduction in bacterial survival at 1 uM measured after 24 hrs relative to control; format: functional
Method in brief: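 Strains grown 24 h in TSB with or without inhibitor, washed twice in PBS, then diluted to 4 × 10^6 CFU per 250 µL reaction. H2O2 added to a final 1.5%. Tubes sealed and held 30 min at 37 °C. Reaction stopped with 1000 U/mL catalase. Survivors counted as CFU by serial dilution on TSA plates and compared with untreated (mock) bacteria.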

[3] = Cytotoxicity against human WI38 cells measure after 72 hrs by SRB assay; format: cell-based; details: WI-38, 72 h
Nannizzia gypsea = assay: Antifungal activity against Microsporum gypseum measured after 7 days by serial dilution method; format: functional
Method in brief: (§1)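 Broth serial dilution MIC per NCCLS in RPMI 1640 buffered with 0.165 M MOPS; compounds in DMSO diluted in medium. Dermatophytes incubated at 28 °C, read at 7 days. MIC taken as lowest concentration giving ≥80% growth inhibition versus control (turbidity).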

Staphylococcus aureus [4] = assay: Antibacterial activity against Staphylococcus aureus USA400 MW2 infected Balb/c mouse assessed as reduction of bacterial survival in liver at 1.3 mg, ip bid administered for 4.5 days followed by bacterial infection measured after 5 days; format: functional
Method in brief: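 Female BALB/c mice, 6–8 weeks. Compound in sterile water ip once and every 12 h for 108 h, total 50 or 200 mg/kg; water controls. Infected 12 h after first dose with 4 × 10^7 CFU USA400 MW2 (100 µL). Killed 5 days post infection; liver or kidney CFU counted on TSA after homogenising in PBS/0.1% Triton X-100. n = 13; two-tailed Mann-Whitney.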

Staphylococcus aureus [5] = assay: Sensitization of Staphylococcus aureus Newman to immune clearance in human whole blood assessed as bacterial survival at 1 uM measured after 24 hrs (reference value: 26.7%); format: functional
Staphylococcus aureus [6] = assay: Antibacterial activity against Staphylococcus aureus Newman infected Balb/c mouse assessed as reduction of bacterial survival in kidney at 5.2 mg, ip bid administered for 4.5 days followed by bacterial infection measured after 5 days; format: functional
Method in brief: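 Female BALB/c mice, 6–8 weeks, dosed ip with compound in sterile water once and every 12 h for 108 h; water vehicle controls. Challenged 12 h after first dose with 1 × 10^7 CFU Newman by retro-orbital injection. Kidneys and hearts homogenised in PBS/0.1% Triton X-100 and plated on TSA for CFU. n = 13 mice; two-tailed Mann-Whitney.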

Staphylococcus aureus [7] = assay: Sensitization of Staphylococcus aureus Newman to H2O2 assessed as bacterial survival at 1 uM measured after 24 hrs (reference value: 36.2%); format: functional
Staphylococcus aureus [8] = assay: Antibacterial activity against Staphylococcus aureus Mu50 infected Balb/c mouse assessed as reduction of bacterial survival in kidney at 1.3 mg, ip bid administered for 4.5 days followed by bacterial infection measured after 5 days; format: functional
Staphylococcus aureus [9] = assay: Suppression in growth of methicillin-resistant Staphylococcus aureus Mu50 at 0.05 mM measured after overnight incubation by spectrophotometric method; format: organism-based; details: 50 µM
Method in brief: (§2)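 Compound from 20 mM DMSO stock diluted in TSB to final 0.2 or 0.05 mM; DMSO growth controls; paraffin overlay. Overnight cultures inoculated to final OD600 ≈ 0.05; incubated at 37 °C overnight with OD600 read every 30 min.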

Staphylococcus aureus [10] = assay: Sensitization of methicillin-resistant Staphylococcus aureus USA300 LAC to H2O2 assessed as bacterial survival at 1 uM measured after 24 hrs (reference value: 14.2%); format: functional
Staphylococcus aureus [11] = assay: Sensitization of Staphylococcus aureus USA300 LAC to immune clearance in human whole blood assessed as reduction in bacterial survival at 1 uM […] relative to control; format: functional
Staphylococcus aureus [12] = assay: Sensitization of methicillin-resistant Staphylococcus aureus Mu50 to immune clearance in human whole blood assessed as reduction in bacterial survival at 1 uM measured after 24 hrs relative to control; format: functional
Method in brief: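 Overnight cultures spun down and resuspended in sterile PBS at 1 × 10^7 CFU/mL. 40 µL mixed with 360 µL fresh whole blood from a healthy human volunteer, giving 1 × 10^6 CFU/mL. Incubated 6 h at 37 °C. Surviving CFU counted by plating dilutions on TSA.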

Trichophyton rubrum = assay: Antifungal activity against Trichophyton rubrum measured after 7 days by serial dilution method; format: functional; method in brief: as §1
Staphylococcus aureus [13] = assay: Suppression in survival of methicillin-resistant Staphylococcus aureus USA300 LAC at 0.2 mM measured after overnight incubation by spectrophotometric method; format: ADME, organism-based; details: 200 µM; method in brief: as §2
Staphylococcus aureus [14] = assay: Sensitization of methicillin-resistant Staphylococcus aureus Mu50 to immune clearance in human whole blood assessed as bacterial survival at 1 uM measured after 24 hrs (reference value: 16.1%); format: functional
Staphylococcus aureus [15] = assay: Sensitization of Staphylococcus aureus Newman to immune clearance in human whole blood assessed as reduction in bacterial survival at 1 uM […] relative to control; format: functional
[16] = test system: Trichophyton mentagrophytes; assay: Antifungal activity against Trichophyton mentagrophytes measured after 7 days by serial dilution method; format: functional; method in brief: as §1
Staphylococcus aureus [17] = assay: Suppression in growth of methicillin-resistant Staphylococcus aureus USA400 MW2 at 0.05 mM measured after overnight incubation by spectrophotometric method; format: organism-based; details: 50 µM; method in brief: as §2
[18] = Cytotoxicity against HMEC1 measure after 72 hrs by SRB assay; details: Homo sapiens, HMEC-1, 72 h
Staphylococcus aureus [19] = assay: Sensitization of methicillin-resistant Staphylococcus aureus Mu50 to H2O2 assessed as bacterial survival at 1 uM measured after 24 hrs (reference value: 25.3%); format: functional; details: Mu50, 24 h

## CN(C/C=C/c1ccc(C(F)(F)F)cc1)Cc1cccc2ccoc12.Cl
[1]
  Vd: 10.7 L/kg
Staphylococcus aureus [2]
  fold change (FC): 20
[3]
  IC50: 47.9 µM
Nannizzia gypsea
  MIC80 (lowest concentration giving ≥80% growth inhibition): 32 µg/mL
Staphylococcus aureus [4]
  Activity: 0.71 deltalog10CFU
Staphylococcus aureus [5]
  survival at 1 µM: 0.8%
Staphylococcus aureus [6]
  Activity: 0.85 deltalog10CFU
Staphylococcus aureus [7]
  survival at 1 µM: 1.2%
Staphylococcus aureus [8]
  Activity: 0.68 deltalog10CFU
Staphylococcus aureus [9]
  Activity: Non-toxic
Staphylococcus aureus [10]
  survival at 1 µM: 0.7%
Staphylococcus aureus [11]
  fold change (FC): 10
Staphylococcus aureus [12]
  fold change (FC): 5
Trichophyton rubrum
  MIC80: 16 µg/mL
Staphylococcus aureus [13]
  Activity: Non-toxic
Staphylococcus aureus [14]
  survival at 1 µM: 3%
Staphylococcus aureus [15]
  fold change (FC): 33
[16]
  MIC=<80: >64 µg/mL
Staphylococcus aureus [17]
  Activity: Non-toxic
[18]
  IC50: 67.1 µM
Staphylococcus aureus [19]
  survival at 1 µM: 4.3%

— ChEMBL document CHEMBL3813689, “Discovery of Potent Benzofuran-Derived Diapophytoene Desaturase (CrtN) Inhibitors with Enhanced Oral Bioavailability for the Treatment of Methicillin-Resistant Staphylococcus aureus (MRSA) Infections” (J Med Chem, 2016)
